Reference: ChEMBL document CHEMBL1153581, “Synthesis, antiviral and anticancer activity of some novel thioureas derived from N-(4-nitro-2-phenoxyphenyl)-methanesulfonamide” (Eur J Med Chem, 2009)
In brackets after ≈: the same amount, converted by molar mass.

Tests used:
[1] = tested on: Vesicular stomatitis virus; test: Antiviral activity against sVesicular stomatitis virus infected in HEL cells assessed as protection against virus-induced cytopathogenicity; format: functional
Human alphaherpesvirus 2 = test: Antiviral activity against Herpes simplex virus 2 infected in HEL cells assessed as protection against in virus-induced cytopathogenicity; format: functional
Coxsackievirus B4 [2] = test: Antiviral activity against Coxsackievirus B4 infected in human HeLa cells assessed as protection against virus-induced cytopathogenicity; format: functional; settings: Enterovirus B
Sindbis virus = test: Antiviral activity against Sindbis virus infected in african green monkey Vero cells assessed as protection against virus-induced cytopathogenicity; format: functional
Cytomegalovirus = test: Antiviral activity against Cytomegalovirus Davis infected in HEL cells assessed as reduction in virus plaque formation; format: functional, organism-based; settings: Human betaherpesvirus 5, Davis
Outline: (§1)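 Plaque reduction in HEL cells against CMV (AD-169, Davis) or VZV (TK⁺ OKA, TK⁻ 07/1), using a virus input of 20 PFU. EC50 is the concentration that reduced plaque formation by 50%.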

[3] = Cytotoxicity against HEL cells assessed as change in cell morphology; format: cell-based; settings: human
Outline: (§2)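 HEL cell cultures examined under the microscope. Minimal cytotoxic concentration (MCC) is the concentration that causes a microscopically detectable alteration of cell morphology. Compounds were tested at subtoxic concentrations alongside the antiviral tests.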

[4] = Cytotoxicity against Varicella Zoster Virus infected human […] cells assessed as reduction in cell growth; format: cell-based
[5] = Cytotoxicity against Varicella Zoster Virus infected human […] cells assessed as change in cell morphology; format: cell-based
Human alphaherpesvirus 3 [6] = test: Antiviral activity against Varicella Zoster Virus OKA infected in HEL cells assessed as reduction in virus plaque formation; format: functional, organism-based; settings: Human alphaherpesvirus 3, OKA; outline: as §1
[7] = tested on: Human immunodeficiency virus 2; test: Antiviral activity against HIV-2 ROD infected in human MT4 cells assessed as protection against virus-induced cytopathogenicity at 125 ug/ml; format: functional, ISOLATE ROD
Outline: (§3)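 MT-4 cells infected with HIV-1 (IIIB) or HIV-2 (ROD), with maximum protection (%) against virus-induced cytopathicity recorded at 125 of compound.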

[8] = tested on: Mammalian orthoreovirus 1; test: Antiviral activity against Reovirus 1 infected in african green monkey Vero cells assessed as protection against virus-induced cytopathogenicity; format: functional
[9] = tested on: Human immunodeficiency virus 1; test: Antiviral activity against HIV-1 3B infected human MT4 cells assessed as protection against virus-induced cytopathogenicity; format: functional, organism-based; settings: Human immunodeficiency virus 1, 3B
Outline: (§4)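 HIV-1 (IIIB) or HIV-2 (ROD) infection of MT-4 cells, scored as protection against virus-induced cytopathicity. IC50 was derived from protection.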

[10] = tested on: Vesicular stomatitis virus; test: Antiviral activity against Vesicular stomatitis virus infected in human HeLa cells assessed as protection against virus-induced cytopathogenicity; format: functional
[11] = tested on: Human immunodeficiency virus 1; test: Antiviral activity against HIV-1 3B infected in human MT4 cells assessed as protection against virus-induced cytopathogenicity at 125 ug/ml; format: functional; outline: as §3
Human alphaherpesvirus 1 [12] = test: Antiviral activity against HSV1 KOS infected in HEL cells assessed as protection against virus-induced cytopathogenicity; format: functional; settings: Human alphaherpesvirus 1, KOS
Human alphaherpesvirus 3 [13] = test: Antiviral activity against thymidine kinase deficient Varicella Zoster Virus 07/1 infected in HEL cells assessed as reduction in virus plaque formation; format: functional, organism-based; settings: Human alphaherpesvirus 3, 07/1, HEL; outline: as §1
[14] = Cytotoxicity against Cytomegalovirus infected HEL cells assessed as change in cell morphology; format: cell-based; settings: human; outline: as §2
Coxsackievirus B4 [15] = test: Antiviral activity against Coxsackievirus B4 infected in african green monkey Vero cells assessed as protection against virus-induced cytopathogenicity; format: functional; settings: Enterovirus B
[16] = Cytotoxicity against HIV-1 3B infected human MT4 cells; format: cell-based; settings: HIV-1 3B-infected MT4 cells
Punta Toro virus = test: Antiviral activity against Punta Toro virus infected in african green monkey Vero cells assessed as protection against virus-induced cytopathogenicity; format: functional
[17] = Cytotoxicity against african green monkey Vero cells assessed as change in cell morphology; format: cell-based; settings: chlorocebus sabaeus
Outline: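 Vero cell cultures were used for the broad-spectrum antiviral screen. The MCC endpoint is the lowest concentration that causes a microscopically detectable alteration of cell morphology. Activity was called when 5 × MIC < MCC.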

[18] = tested on: Human immunodeficiency virus 2; test: Antiviral activity against HIV-2 ROD infected human MT4 cells assessed as protection against virus-induced cytopathogenicity; format: functional, organism-based; settings: Human immunodeficiency virus 2, ISOLATE ROD; outline: as §4
Human alphaherpesvirus 1 [19] = test: Antiviral activity against acyclovir-resistant thymidine kinase-deficient HSV1 KOS infected in human HEL cells assessed as protection against virus-induced cytopathogenicity; format: functional; settings: Human alphaherpesvirus 1, KOS
Human respirovirus 3 = test: Antiviral activity against Parainfluenza-3 virus infected in african green monkey Vero cells assessed as protection against virus-induced cytopathogenicity; format: functional
[20] = Cytotoxicity against Cytomegalovirus infected HEL cells assessed as reduction in cell growth; format: cell-based; settings: human
[21] = tested on: Respiratory syncytial virus; test: Antiviral activity against RSV infected in human HeLa cells assessed as protection against virus-induced cytopathogenicity; format: functional
HeLa = test: Cytotoxicity against human HeLa cells assessed as change in cell morphology; format: functional
Outline: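 The minimum cytotoxic concentration (MCC) is the concentration causing a microscopically detectable alteration of cell morphology in the uninfected host cell culture.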

Human betaherpesvirus 5 = test: Antiviral activity against Cytomegalovirus AD169 infected in HEL cells assessed as reduction in virus plaque formation; format: functional, organism-based; settings: Human betaherpesvirus 5, AD169, HEL; outline: as §1
[22] = Selectivity index, ratio of MCC for HEL cells to MIC50 for vaccinia virus; format: functional
Outline: (§5)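 In HEL cell cultures, SI = MCC/MIC. MCC is the concentration giving microscopically detectable alteration of HEL cell morphology, and MIC is the minimal concentration effective against vaccinia or VSV cytopathicity.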

[23] = Selectivity index, ratio of MCC for HEL cells to MIC50 for vesicular stomatitis virus; format: functional; outline: as §5

CCNC(=S)Nc1ccc(NS(C)(=O)=O)c(Oc2ccccc2)c1
MIC50 [1]: > 200 µg/mL | MIC50 (Human alphaherpesvirus 2): 120 µg/mL (≈ 328 µM) | MIC50 (Coxsackievirus B4 [2]): > 40 µg/mL | MIC50 (Sindbis virus): > 40 µg/mL | EC50 (Cytomegalovirus): > 100 µg/mL | MCC [3]: > 200 µg/mL | CC50 [4]: > 100 µg/mL | CC50 [5]: > 100 µg/mL | EC50 (Human alphaherpesvirus 3 [6]): > 100 µg/mL | Activity [7]: 89.5% | MIC50 [8]: > 40 µg/mL | IC50 [9]: 54.8 µg/mL (≈ 150 µM) | MIC50 [10]: > 40 µg/mL | Activity [11]: 97% | MIC50 (Human alphaherpesvirus 1 [12]): 120 µg/mL (≈ 328 µM) | EC50 (Human alphaherpesvirus 3 [13]): > 100 µg/mL | CC50 [14]: > 100 µg/mL | MIC50 (Coxsackievirus B4 [15]): > 40 µg/mL | CC50 [16]: > 125 µg/mL | MIC50 (Punta Toro virus): > 40 µg/mL | MCC [17]: 200 µg/mL | IC50 [18]: 65.9 µg/mL (≈ 180 µM) | MIC50 (Human alphaherpesvirus 1 [19]): 120 µg/mL (≈ 328 µM) | MIC50 (Human respirovirus 3): ≥ 24 µg/mL | CC50 [20]: > 100 µg/mL | MIC50 [21]: > 40 µg/mL | MCC (HeLa): 200 µg/mL | EC50 (Human betaherpesvirus 5): > 100 µg/mL

CS(=O)(=O)Nc1ccc(NC(=S)NCCc2ccccc2)cc1Oc1ccccc1
MIC50 [1]: > 8 µg/mL | MIC50 (Human alphaherpesvirus 2): > 8 µg/mL | MIC50 (Coxsackievirus B4 [2]): > 8 µg/mL | MIC50 (Sindbis virus): > 1.6 µg/mL | EC50 (Cytomegalovirus): > 20 µg/mL | MCC [3]: 40 µg/mL | CC50 [4]: 48 µg/mL (≈ 109 µM) | CC50 [5]: ≥ 100 µg/mL | EC50 (Human alphaherpesvirus 3 [6]): > 20 µg/mL | MIC50 [8]: > 1.6 µg/mL | IC50 [9]: > 20.8 µg/mL | MIC50 [10]: > 8 µg/mL | MIC50 (Human alphaherpesvirus 1 [12]): > 8 µg/mL | EC50 (Human alphaherpesvirus 3 [13]): > 20 µg/mL | CC50 [14]: 100 µg/mL (≈ 226 µM) | MIC50 (Coxsackievirus B4 [15]): > 1.6 µg/mL | CC50 [16]: 20.8 µg/mL (≈ 47.1 µM) | MIC50 (Punta Toro virus): > 1.6 µg/mL | MCC [17]: 8 µg/mL | IC50 [18]: > 20.8 µg/mL | MIC50 (Human alphaherpesvirus 1 [19]): > 8 µg/mL | MIC50 (Human respirovirus 3): > 1.6 µg/mL | CC50 [20]: 48 µg/mL (≈ 109 µM) | MIC50 [21]: > 8 µg/mL | MCC (HeLa): 40 µg/mL | EC50 (Human betaherpesvirus 5): > 20 µg/mL

CS(=O)(=O)Nc1ccc(NC(=S)NC2CCCCC2)cc1Oc1ccccc1
MIC50 [1]: > 8 µg/mL | MIC50 (Human alphaherpesvirus 2): > 8 µg/mL | MIC50 (Coxsackievirus B4 [2]): > 8 µg/mL | MIC50 (Sindbis virus): > 1.6 µg/mL | EC50 (Cytomegalovirus): > 4 µg/mL | MCC [3]: 40 µg/mL | CC50 [4]: 82.4 µg/mL (≈ 196 µM) | CC50 [5]: ≥ 4 µg/mL | EC50 (Human alphaherpesvirus 3 [6]): > 20 µg/mL | MIC50 [8]: > 1.6 µg/mL | IC50 [9]: > 35.3 µg/mL | MIC50 [10]: > 8 µg/mL | MIC50 (Human alphaherpesvirus 1 [12]): > 8 µg/mL | EC50 (Human alphaherpesvirus 3 [13]): > 0.8 µg/mL | CC50 [14]: 20 µg/mL (≈ 47.7 µM) | MIC50 (Coxsackievirus B4 [15]): > 1.6 µg/mL | CC50 [16]: 35.3 µg/mL (≈ 84.1 µM) | MIC50 (Punta Toro virus): > 1.6 µg/mL | MCC [17]: 8 µg/mL | IC50 [18]: > 35.3 µg/mL | MIC50 (Human alphaherpesvirus 1 [19]): > 8 µg/mL | MIC50 (Human respirovirus 3): > 1.6 µg/mL | CC50 [20]: 33.6 µg/mL (≈ 80.1 µM) | MIC50 [21]: > 8 µg/mL | MCC (HeLa): 40 µg/mL | EC50 (Human betaherpesvirus 5): > 4 µg/mL

CS(=O)(=O)Nc1ccc(NC(=S)Nc2ccc([N+](=O)[O-])cc2)cc1Oc1ccccc1
MIC50 [1]: 8 µg/mL (≈ 17.4 µM) | MIC50 (Human alphaherpesvirus 2): > 8 µg/mL | MIC50 (Coxsackievirus B4 [2]): > 8 µg/mL | MIC50 (Sindbis virus): > 8 µg/mL | EC50 (Cytomegalovirus): 54.7 µg/mL (≈ 119 µM) | Selectivity Index [22]: 5 | MCC [3]: 40 µg/mL | CC50 [4]: > 100 µg/mL | CC50 [5]: 100 µg/mL (≈ 218 µM) | EC50 (Human alphaherpesvirus 3 [6]): > 20 µg/mL | MIC50 [8]: > 8 µg/mL | Selectivity Index [23]: 5 | IC50 [9]: > 15.2 µg/mL | MIC50 [10]: > 8 µg/mL | MIC50 (Human alphaherpesvirus 1 [12]): > 8 µg/mL | EC50 (Human alphaherpesvirus 3 [13]): > 20 µg/mL | CC50 [14]: > 100 µg/mL | MIC50 (Coxsackievirus B4 [15]): > 8 µg/mL | CC50 [16]: 15.2 µg/mL (≈ 33.1 µM) | MIC50 (Punta Toro virus): > 8 µg/mL | MCC [17]: 40 µg/mL | IC50 [18]: > 15.2 µg/mL | MIC50 (Human alphaherpesvirus 1 [19]): 8 µg/mL (≈ 17.4 µM) | MIC50 (Human respirovirus 3): > 8 µg/mL | CC50 [20]: > 100 µg/mL | MIC50 [21]: > 8 µg/mL | MCC (HeLa): 40 µg/mL | EC50 (Human betaherpesvirus 5): 54.7 µg/mL (≈ 119 µM)
